Measurements reported in ChEMBL document CHEMBL5303300, “EUbOPEN Chemogenomics Library - Multiplex” (2023).
Several values for one entry are separate records, joined by “and”; a condition that tells them apart may be missing. Equal values may be shown once.

Experiments:
Assay type in all cases: toxicity, cell-based
[1] = test system: U2OS; assay: Multiplex assay against U2OS; details: human, number of replicates 2
How it was run: (§1)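 Cells were classed with CellPathfinder machine-learning gating, first as Hoechst high-intensity objects or normal cells, then (normal cells) as healthy, pyknosed or fragmented nuclei, and finally (pyknosed cells) as mitotic or apoptotic. Staining of live cells at seeding used Hoechst33342, BioTracker Green Microtubule Cytoskeleton Dye, MitoTracker Red and Annexin V Alexa Fluor 680, with imaging on a CQ1 microscope at 37°C and 5% CO2 after compound addition. Tubulin, mitochondrial-mass and membrane-permeability phenotypes are per cents of healthy-nucleus cells.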

[2] = test system: Fibroblast; assay: Multiplex assay against human fibroblast; details: number of replicates 2; how it was run: as §1
[3] = test system: HEK-293T; assay: Multiplex assay against HEK293T; details: human, number of replicates 2; how it was run: as §1
[4] = 12 h, 1 µM, compound concentration 1 uM
[5] = 12 h, 10 µM, compound concentration 10 uM
[6] = 24 h, 1 µM, compound concentration 1 uM
[7] = 24 h, 10 µM, compound concentration 10 uM
[8] = 48 h, 1 µM, compound concentration 1 uM
[9] = 48 h, 10 µM, compound concentration 10 uM

## COc1cc(OC)cc(-c2cc3cnc(N)nc3nc2NC(=O)NC(C)(C)C)c1
[1]; [4]
  Population Apoptotic (%): 80% [middle of 4 runs]
  Population Fragmented Nuclei (%): 11% and 5% and 6% and 4%
  Population Healthy Nuclei (%): 80% and 87% and 83% and 89%
  Population Hoechst High Intensity Objects (%): 0%
  Population Membrane Permeable-Phenotype (%): 2% and 0% and 1%
  Population Mitochondria Different-Phenotype (%): 0%
  Population Normal (%): 100%
  Population Pyknosed Nuclei (%): 7% and 6% and 10% and 5%
  Population Tubulin-Different-Phenotype (%): 52% and 94% and 55% and 80%
[1]; [5]
  Population Healthy Nuclei (%): 85% and 60% and 88% and 65%
  Population Hoechst High Intensity Objects (%): 0%
  Population Membrane Permeable-Phenotype (%): 6% [middle of 4 runs]
  Population Mitochondria Different-Phenotype (%): 0% and 4%
  Population Normal (%): 99% and 100%
  Population Pyknosed Nuclei (%): 10% and 15% and 6% and 9%
  Population Tubulin-Different-Phenotype (%): 64% [middle of 4 runs]
[1]; [6]
  Population Apoptotic (%): 60% and 84% and 50%
  Population Fragmented Nuclei (%): 3% and 1% and 2%
  Population Healthy Nuclei (%): 89% and 90% and 82% and 86%
  Population Hoechst High Intensity Objects (%): 1% and 0%
  Population Membrane Permeable-Phenotype (%): 0% and 3% and 1%
  Population Mitochondria Different-Phenotype (%): 1% and 0%
  Population Normal (%): 98% and 100%
  Population Pyknosed Nuclei (%): 6% and 8% and 14% and 11%
  Population Tubulin-Different-Phenotype (%): 56% and 85% and 53% and 83%
[1]; [7]
  Population Apoptotic (%): 54% [middle of 4 runs]
  Population Healthy Nuclei (%): 83% and 68% and 84% and 72%
  Population Hoechst High Intensity Objects (%): 0%
  Population Membrane Permeable-Phenotype (%): 4% [middle of 4 runs]
  Population Mitochondria Different-Phenotype (%): 1% and 8% and 0%
  Population Normal (%): 100%
  Population Pyknosed Nuclei (%): 10% and 16% and 9% and 13%
  Population Tubulin-Different-Phenotype (%): 62% [middle of 4 runs]
[1]; [8]
  Population Apoptotic (%): 50% and 84% and 60% and 74%
  Population Fragmented Nuclei (%): 3% and 2% and 4%
  Population Healthy Nuclei (%): 86% and 88% and 92%
  Population Hoechst High Intensity Objects (%): 0%
  Population Membrane Permeable-Phenotype (%): 1% and 0%
  Population Mitochondria Different-Phenotype (%): 0% and 1%
  Population Normal (%): 100%
  Population Pyknosed Nuclei (%): 10% and 8% and 4% and 7%
  Population Tubulin-Different-Phenotype (%): 70% and 90% and 59% and 84%
[1]; [9]
  Population Apoptotic (%): 48% and 69% and 66% and 78%
  Population Healthy Nuclei (%): 87% and 68% and 86% and 64%
  Population Hoechst High Intensity Objects (%): 0%
  Population Membrane Permeable-Phenotype (%): 2% and 9%
  Population Mitochondria Different-Phenotype (%): 0% and 3% and 1%
  Population Mitotic Cells (%): 33% [middle of 4 runs]
  Population Normal (%): 100% and 99%
  Population Pyknosed Nuclei (%): 10% and 16% and 17%
  Population Tubulin-Different-Phenotype (%): 67% [middle of 4 runs]
[2]; [4]
  Population Apoptotic (%): 28% and 48% and 41% and 34%
  Population Fragmented Nuclei (%): 10% and 16% and 6% and 8%
  Population Healthy Nuclei (%): 72% and 62% and 76% and 70%
  Population Hoechst High Intensity Objects (%): 0% and 11%
  Population Membrane Permeable-Phenotype (%): 7% and 6% and 5%
  Population Mitochondria Different-Phenotype (%): 2% and 0%
  Population Mitotic Cells (%): 71% and 51% and 58% and 65%
  Population Normal (%): 100% and 88%
  Population Pyknosed Nuclei (%): 17% and 20% and 16%
  Population Tubulin-Different-Phenotype (%): 18% and 11% and 9% and 8%
  Total Cell Count: 258 and 266 and 187 and 224
[2]; [5]
  Population Apoptotic (%): 50% and 26% and 38% and 34%
  Population Fragmented Nuclei (%): 8% and 9% and 14% and 12%
  Population Healthy Nuclei (%): 60% and 67% and 71% and 66%
  Population Hoechst High Intensity Objects (%): 0%
  Population Membrane Permeable-Phenotype (%): 4% and 5%
  Population Mitochondria Different-Phenotype (%): 0% and 1%
  Population Mitotic Cells (%): 50% and 73% and 61% and 65%
  Population Normal (%): 100% and 99%
  Population Pyknosed Nuclei (%): 23% [middle of 4 runs]
  Total Cell Count: 176 and 182 and 232 and 229
[2]; [6]
  Population Apoptotic (%): 54% and 53% and 55%
  Population Fragmented Nuclei (%): 8% and 21% and 10%
  Population Healthy Nuclei (%): 74% and 57% and 71% and 65%
  Population Hoechst High Intensity Objects (%): 0% and 13%
  Population Membrane Permeable-Phenotype (%): 4% and 6% and 5%
  Population Mitochondria Different-Phenotype (%): 0% and 1%
  Population Mitotic Cells (%): 45% and 46% and 44%
  Population Normal (%): 99% and 86% and 100%
  Population Pyknosed Nuclei (%): 17% and 21% and 24%
  Population Tubulin-Different-Phenotype (%): 12% [middle of 4 runs]
  Total Cell Count: 260 and 192 and 201
[2]; [7]
  Population Apoptotic (%): 57% and 48% and 65% and 58%
  Population Fragmented Nuclei (%): 11% and 13% and 16% and 18%
  Population Healthy Nuclei (%): 63% and 67% and 70% and 66%
  Population Hoechst High Intensity Objects (%): 0%
  Population Membrane Permeable-Phenotype (%): 5% and 1% and 4%
  Population Mitochondria Different-Phenotype (%): 0% and 1%
  Population Mitotic Cells (%): 42% and 51% and 34% and 41%
  Population Normal (%): 100% and 99%
  Population Pyknosed Nuclei (%): 25% and 18% and 13% and 15%
  Total Cell Count: 187 and 175 and 231 and 236
[2]; [8]
  Population Apoptotic (%): 70% and 65% and 60% and 68%
  Population Fragmented Nuclei (%): 10% and 18% and 12% and 15%
  Population Healthy Nuclei (%): 75% and 63% and 65%
  Population Hoechst High Intensity Objects (%): 0% and 18%
  Population Membrane Permeable-Phenotype (%): 2% and 10% and 8% and 6%
  Population Mitochondria Different-Phenotype (%): 0%
  Population Mitotic Cells (%): 29% and 34% and 40% and 31%
  Population Normal (%): 100% and 81%
  Population Pyknosed Nuclei (%): 13% and 17% and 12% and 19%
  Population Tubulin-Different-Phenotype (%): 7% and 10% and 9% and 6%
  Total Cell Count: 266 and 238 and 205 and 226
[2]; [9]
  Population Apoptotic (%): 74% and 66% and 75% and 69%
  Population Fragmented Nuclei (%): 13% and 10% and 16% and 18%
  Population Healthy Nuclei (%): 65% and 67% and 71% and 69%
  Population Hoechst High Intensity Objects (%): 0%
  Population Membrane Permeable-Phenotype (%): 8% and 0% and 5% and 4%
  Population Mitochondria Different-Phenotype (%): 1% and 0%
  Population Mitotic Cells (%): 25% and 33% and 24% and 30%
  Population Normal (%): 100%
  Population Pyknosed Nuclei (%): 20% and 22% and 12%
  Total Cell Count: 190 and 176 and 237 and 215
[3]; [4]
  Population Apoptotic (%): 61% and 63% and 50% and 43%
  Population Fragmented Nuclei (%): 7% and 3% and 2% and 4%
  Population Healthy Nuclei (%): 77% and 80% and 85% and 83%
  Population Hoechst High Intensity Objects (%): 9% and 11% and 10%
  Population Membrane Permeable-Phenotype (%): 6% and 2% and 3% and 1%
  Population Mitochondria Different-Phenotype (%): 15% and 13% and 18% and 20%
  Population Mitotic Cells (%): 38% and 36% and 50% and 56%
  Population Normal (%): 90% and 88% and 89%
  Population Pyknosed Nuclei (%): 15% and 16% and 11%
  Population Tubulin-Different-Phenotype (%): 55% and 48% and 54% and 53%
  Total Cell Count: 713 and 595 and 582 and 616
[3]; [5]
  Population Apoptotic (%): 52% and 55% and 50% and 64%
  Population Fragmented Nuclei (%): 2% and 3% and 7% and 5%
  Population Healthy Nuclei (%): 82% and 86% and 79% and 81%
  Population Hoechst High Intensity Objects (%): 4% and 7% and 12% and 10%
  Population Membrane Permeable-Phenotype (%): 1% and 2%
  Population Mitochondria Different-Phenotype (%): 25% and 15% and 17% and 19%
  Population Mitotic Cells (%): 47% and 44% and 49% and 35%
  Population Normal (%): 95% and 92% and 87% and 89%
  Population Pyknosed Nuclei (%): 14% and 10% and 12%
  Population Tubulin-Different-Phenotype (%): 54% and 47% and 72% and 63%
  Total Cell Count: 524 and 626 and 917 and 726
[3]; [6]
  Population Apoptotic (%): 46% and 54% and 51% and 53%
  Population Fragmented Nuclei (%): 10% and 7% and 8%
  Population Healthy Nuclei (%): 76% and 78% and 82% and 80%
  Population Hoechst High Intensity Objects (%): 10% and 8%
  Population Membrane Permeable-Phenotype (%): 3% and 1% and 2%
  Population Mitochondria Different-Phenotype (%): 5% and 2% and 7%
  Population Mitotic Cells (%): 53% and 45% and 48% and 46%
  Population Normal (%): 89% and 91%
  Population Pyknosed Nuclei (%): 12% and 11% and 9%
  Population Tubulin-Different-Phenotype (%): 28% and 23% and 29% and 30%
  Total Cell Count: 1161 and 950 and 940 and 952
[3]; [7]
  Population Apoptotic (%): 52% and 40% and 48%
  Population Fragmented Nuclei (%): 5% and 4% and 11% and 8%
  Population Healthy Nuclei (%): 85% and 88% and 78% and 82%
  Population Hoechst High Intensity Objects (%): 8% and 9%
  Population Membrane Permeable-Phenotype (%): 3% and 2% and 1%
  Population Mitochondria Different-Phenotype (%): 11% and 4% and 3%
  Population Mitotic Cells (%): 47% and 59% and 51%
  Population Normal (%): 91% and 90%
  Population Pyknosed Nuclei (%): 9% and 6% and 10%
  Population Tubulin-Different-Phenotype (%): 30% and 35% and 38% and 33%
  Total Cell Count: 797 and 901 and 1521 and 1236
[3]; [8]
  Population Apoptotic (%): 16% and 24% and 25% and 17%
  Population Fragmented Nuclei (%): 13% [middle of 4 runs]
  Population Healthy Nuclei (%): 75% and 84% and 83% and 86%
  Population Hoechst High Intensity Objects (%): 8% and 7% and 10%
  Population Membrane Permeable-Phenotype (%): 6% and 3% and 4% and 2%
  Population Mitochondria Different-Phenotype (%): 0%
  Population Mitotic Cells (%): 83% and 75% and 82%
  Population Normal (%): 91% and 92% and 89%
  Population Pyknosed Nuclei (%): 2% and 3% and 4%
  Population Tubulin-Different-Phenotype (%): 12% and 9% and 13% and 16%
  Total Cell Count: 3190 and 2284 and 2394 and 1901
[3]; [9]
  Population Apoptotic (%): 28% and 21% and 14%
  Population Fragmented Nuclei (%): 14% [middle of 4 runs]
  Population Healthy Nuclei (%): 85% and 87% and 73% and 82%
  Population Hoechst High Intensity Objects (%): 9% and 10%
  Population Membrane Permeable-Phenotype (%): 4% and 5% and 2%
  Population Mitochondria Different-Phenotype (%): 0% and 1%
  Population Mitotic Cells (%): 71% and 78% and 85%
  Population Normal (%): 90% and 89%
  Population Pyknosed Nuclei (%): 3% and 2%
  Population Tubulin-Different-Phenotype (%): 15% and 18% and 20%
  Total Cell Count: 1964 and 1991 and 3775 and 2773
